The target of assay [1] is Cyclin-dependent kinase 19 (Homo sapiens) (UniProt Q9BWU1). Put plainly: Inhibition of biotinylated ligand binding to wild-type human partial length CDK11 (M1 to N360 residues) expressed in bacterial expression system at 50 nM measured after 1 hr by kinomescan assay relative to control. The gist of the method: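 T7 phage-tagged kinase lysates from E. coli BL21 were mixed with streptavidin beads carrying biotinylated ligand and 50 nM compound. Incubated 1 h at room temperature with shaking, washed, then eluted 30 min with 0.5 μM non-biotinylated ligand. Kinase was quantified by qPCR. POC = (test − positive)/(DMSO − positive) ×100, with a control compound as positive.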

Assay [2] deals with Serine/threonine-protein kinase LATS1 (Homo sapiens) (UniProt O95835). Put plainly: Inhibition of biotinylated ligand binding to wild-type human partial length LATS1 (Q678 to V1130 residues) expressed in bacterial expression system at 50 nM measured after 1 hr by kinomescan assay relative to control. The gist of the method:
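Kinase-tagged T7 phage was grown in an E. coli BL21-derived host at 32 °C until lysis, and the lysate was clarified. Kinase was bound to streptavidin beads carrying a biotinylated ligand, with test compound at 50 nM (final DMSO), in binding buffer for 1 h at rt. Bound kinase was eluted and quantified by qPCR. Result is POC relative to the DMSO (100%) and control-compound (0%) references.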

By inhibition is commonly meant the relative decrease from the control value, in per cent. Higher therefore signals a strong effect.

Molecules are shown by their SMILES.

Sequence of Cyclin-dependent kinase 19 (Homo sapiens) (Q9BWU1 whole entry, the tested form may be a part): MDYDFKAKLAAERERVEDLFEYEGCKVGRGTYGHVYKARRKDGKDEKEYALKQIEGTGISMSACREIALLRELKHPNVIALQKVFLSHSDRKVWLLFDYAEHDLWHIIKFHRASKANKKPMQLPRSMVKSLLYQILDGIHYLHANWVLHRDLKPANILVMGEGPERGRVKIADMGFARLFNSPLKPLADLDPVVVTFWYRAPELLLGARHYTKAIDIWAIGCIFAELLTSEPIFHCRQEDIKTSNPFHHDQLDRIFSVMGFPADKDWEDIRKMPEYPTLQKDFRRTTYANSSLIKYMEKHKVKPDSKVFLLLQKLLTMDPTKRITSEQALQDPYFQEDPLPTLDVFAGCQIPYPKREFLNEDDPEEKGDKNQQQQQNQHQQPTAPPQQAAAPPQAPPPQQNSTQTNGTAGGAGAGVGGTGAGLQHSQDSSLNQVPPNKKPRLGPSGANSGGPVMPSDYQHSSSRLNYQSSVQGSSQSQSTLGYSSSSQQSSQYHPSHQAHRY
Sequence of Serine/threonine-protein kinase LATS1 (Homo sapiens) (O95835 whole entry, the tested form may be a part): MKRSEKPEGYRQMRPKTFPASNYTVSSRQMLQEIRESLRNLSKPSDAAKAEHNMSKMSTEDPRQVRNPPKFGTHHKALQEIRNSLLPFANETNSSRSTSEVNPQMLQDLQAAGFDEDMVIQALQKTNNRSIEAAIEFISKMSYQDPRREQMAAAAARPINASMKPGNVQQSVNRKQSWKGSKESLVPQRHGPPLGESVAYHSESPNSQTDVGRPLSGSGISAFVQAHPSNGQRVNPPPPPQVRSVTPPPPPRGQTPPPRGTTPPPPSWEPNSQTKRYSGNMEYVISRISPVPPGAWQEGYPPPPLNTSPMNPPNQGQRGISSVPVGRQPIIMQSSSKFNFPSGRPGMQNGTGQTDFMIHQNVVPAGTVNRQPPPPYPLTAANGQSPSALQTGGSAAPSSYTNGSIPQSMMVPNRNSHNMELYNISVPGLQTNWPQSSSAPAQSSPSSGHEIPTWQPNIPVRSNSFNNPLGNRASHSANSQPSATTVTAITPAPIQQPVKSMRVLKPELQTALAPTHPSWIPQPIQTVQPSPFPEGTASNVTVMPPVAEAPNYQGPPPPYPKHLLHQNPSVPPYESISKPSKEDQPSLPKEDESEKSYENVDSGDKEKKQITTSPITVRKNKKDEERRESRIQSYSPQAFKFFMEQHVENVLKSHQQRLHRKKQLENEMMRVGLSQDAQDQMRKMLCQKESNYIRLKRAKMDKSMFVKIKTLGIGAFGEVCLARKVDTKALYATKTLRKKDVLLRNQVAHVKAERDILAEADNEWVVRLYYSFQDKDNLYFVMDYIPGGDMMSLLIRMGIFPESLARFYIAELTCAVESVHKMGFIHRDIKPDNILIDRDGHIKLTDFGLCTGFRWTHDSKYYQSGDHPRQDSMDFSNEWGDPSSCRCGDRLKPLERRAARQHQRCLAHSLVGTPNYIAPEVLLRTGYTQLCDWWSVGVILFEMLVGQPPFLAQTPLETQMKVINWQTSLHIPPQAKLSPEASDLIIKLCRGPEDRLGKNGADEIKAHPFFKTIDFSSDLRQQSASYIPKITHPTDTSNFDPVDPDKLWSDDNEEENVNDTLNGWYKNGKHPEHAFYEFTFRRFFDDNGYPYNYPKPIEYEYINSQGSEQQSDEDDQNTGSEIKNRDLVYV

Turning to `CN(C)[C@@H]1CC[C@@]2(C)[C@@H](CC[C@@H]3[C@@H]2CC[C@]2(C)C(c4cccc5cnccc45)=CC[C@@H]32)C1`, the inhibition in assay [1] and in assay [2] was more than 80% each time.

Source of the values: ChEMBL document CHEMBL4619723, “New CDK8 inhibitors as potential anti-leukemic agents - Design, synthesis and biological evaluation” (Bioorg Med Chem, 2020).
